From PubChem
hERG rescue = compounds protecting human hERG from proarrhythmic drug block. 0.51% of 310,000 active. CHO-hERG, FluxOR thallium flux, dofetilide IC70 present. AID 1511. activation (rescue from dofetilide block), less the hit threshold, % at 10 µM. Q12809;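 active = activation above the mean of controls blocked by dofetilide plus 5 SD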;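 note: thallium influx through hERG after potassium depolarization seen as dye fluorescence rise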
KCNK9 block = blocks the human KCNK9 two-pore domain potassium channel | Q9NPC2 | HEK293 KCNK9, FluxOR thallium flux fluorescence; hits give low values | B-score at 10 µM | 1.2% of 310,000 active | AID 488922;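 active = ratio B-score over 3 SD below the library mean, with starting fluorescence within 5 SD of its mean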;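 note: negative B-score means less thallium flux so channel inhibition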
KCNQ1 pot = potentiators or activators of human KCNQ1 potassium channel; CHO-K1 KCNQ1, thallium flux FluxOR fluorescence; hits give high values; B-score at 10 µM; 0.35% of 310,000 active; AID 2648;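 active = fluorescence ratio B-score, a plate-corrected score, at least three library SD, with initial intensity B-score within 5 SD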
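Assay system: CHO-K1 cells stably expressing KCNQ1. Medium: assay buffer for compound exposure, DMSO matched across wells. Timing: 37 °C overnight plating, 90-min dark dye load, 20-min compound pretreatment. Signal: kinetic FluxOR fluorescence, 10 s baseline plus 110 s post-stimulus.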
KCNQ1 inh = blocks the human KCNQ1 potassium channel; P51787; CHO-K1 KCNQ1, FluxOR thallium flux fluorescence; hits give high values; B-score at 10 µM; 1.3% of 310,000 active; AID 2642;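 active = compounds whose thallium flux B-score, printed positive for inhibition, exceeds three library SD while starting fluorescence stays within three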;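 note: channel opened by potassium depolarization with thallium stimulus after 20 min compound exposure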
KCNK3 inh = human KCNK3 channel inhibition, primary screen; O14649; CHO-KCNK3 thallium flux, FluxOR fluorescence; hits give low values; B-score at 10 µM; 0.84% of 340,000 active; AID 602410;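 active = B-score under library mean minus 4 SD, starting fluorescence ratio at most library mean plus 5 SD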;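 note: more negative B-score means stronger inhibition of thallium flux through KCNK3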
KCNQ1 block val = human KCNQ1 channel inhibition, validation assay; shares compounds with KCNQ1 inh; KCNQ1 cell line, FluxOR thallium flux fluorescence; 93% of 1,600 active; inhibition, % at 10 µM;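 active = primary screen active, with duplicate mean exceeding buffer control mean plus 3 SD of buffer wells, cut at about 28% in these data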;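 note: 0% = buffer control ratio and 100% = XE991 inhibitor control ratio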
CHO Tl flux = KCNQ1 inhibitor counter-screen hit in parental CHO cells | shares compounds with KCNQ1 inh | AID 588366 | fluorescence ratio (Tl flux) at 10 µM | 21% of 1,600 active | parental CHO-K1, FluxOR thallium flux fluorescence ratio; hits give low values; zero means no signal rise above baseline;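 active = mean of duplicate thallium-flux fluorescence ratios in parental host cells more than 5 SD below the buffer control mean, cut at about 0.38 in these data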;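 note: ratio is peak minus minimum fluorescence divided by baseline fluorescence; actives read low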
KCNQ1 APC inh = human KCNQ1 inhibition validated by electrophysiology | shares compounds with KCNQ1 inh | 20% of 490 active | calls only at 10 µM | KCNQ1-CHO cells, automated patch clamp current;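 active = KCNQ1 current drop exceeding 3 SD of negative control wells, seen in both duplicate runs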;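 note: steady state current during a 2 s step from -80 to +40 mV; negative values mean current inhibition and positive values mean potentiation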
KCNQ2 spec = selectivity of KCNQ1 inhibitors: inhibition of rat KCNQ2 channel; KCNQ2 cells, FluxOR thallium flux fluorescence; AID 651746; inhibition, % at 10 µM; shares compounds with KCNQ1 inh; 71% of 1,600 active;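 active = mean percent inhibition of the KCNQ2 thallium signal more than 5 SD above the buffer-only control wells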;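 note: KCNQ2 expressed in CHO cells; 0% = buffer control wells and 100% = XE-991 inhibitor control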
KCNQ1 KCNE1 spec = selectivity of KCNQ1 inhibitors: inhibition of human KCNQ1/KCNE1 channel; shares compounds with KCNQ1 inh; KCNQ1/KCNE1 cells, FluxOR thallium flux fluorescence; inhibition, % at 10 µM; 77% of 1,600 active; AID 652147;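 active = mean percent inhibition of duplicate wells above the buffer-only control mean plus 3 SD of those controls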;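 note: 0% = buffer only wells and 100% = XE-991 inhibitor control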
An asterisk follows results filed as active; i = inactive; / = not tested or not shown; + = active, no number. Hits are enriched below; roughly 3.1% of the tested compounds scored in any of these assays.

SMILES	hERG rescue	KCNK9 block	KCNQ1 pot	KCNQ1 inh	KCNK3 inh	KCNQ1 block val	CHO Tl flux	KCNQ2 spec	KCNQ1 KCNE1 spec	others
CC(=O)Nc1sc(N/N=C/c2ccc(C)cc2)nc1-c1ccc(C)cc1	-3.1	i	i	i	i	/	/	/	/
CCOC(=O)C1=C(C)Nc2ccccc2N=C1NC(=O)C1CCN(C(=O)c2ccccc2C)CC1	/	/	/	/	i	/	/	/	/
Cc1nc(-c2ccc(S(=O)(=O)Oc3ccc(Cl)cc3Cl)s2)cs1	-27.3	i	i	10*	i	126.0*	0.381	120.7%*	+	KCNQ1 APC inh=i
CC(OC(=O)/C=C/c1ccccc1)C(=O)N1CCc2ccccc21 (configuration not stated)	-6.2	i	i	i	i	/	/	/	/
COc1cccc(C(=O)Nc2ccc(Cl)c(C(F)(F)F)c2)c1	-14.7	i	i	9*	i	136.0*	0.373*	130.0%*	78.0%*
O=C(Nc1ccc(Cl)cc1)Nc1ccc2c(c1)N1CCN=C1S2	-25.9	i	i	12*	i	105.5*	0.451	65.3%*	110.5%*	KCNQ1 APC inh=i
O=C(NC1CC1)c1cccc(NC(=O)c2cc(S(=O)(=O)N3CCOCC3)ccc2Cl)c1	/	/	/	/	i	/	/	/	/
Oc1ccc2nnc3c(Br)cnn3c2c1	-44.0	i	i	24*	i	+	0.042*	i	i
Cc1cc(Br)ccc1NC(=O)CNC(=O)CSc1nccn1C	/	/	/	/	i	/	/	/	/
CCCn1c(=O)c(C(=O)NCCc2ccc(OC)cc2)c(O)c2ccccc21	-0.6	i	i	9*	i	93.0*	0.484	91.0%*	77.0%*	KCNQ1 APC inh=i
Cc1cccc(C)c1NC(=O)CNC(=O)CCCc1c[nH]c2ccccc12	-19.5	i	i	i	i	/	/	/	/
O=C(NC(=S)Nc1ccccc1N1CCN(C(=O)c2ccccc2)CC1)c1ccccc1F	-13.6	i	i	10*	i	84.0*	0.382	110.3%*	111.5%*
Cc1csc2ncnc(N3CCN(S(=O)(=O)c4cccc(C(F)(F)F)c4)CC3)c12	-12.7	i	i	19*	i	134.0*	0.425	113.0%*	129.5%*	KCNQ1 APC inh=i
CN(CC(=O)Nc1ccccc1F)Cc1cccs1	-4.5	i	i	i	i	/	/	/	/
Cc1cccc(OCCC(=O)Nc2ccc(F)c(F)c2)c1	7.8*	i	i	8*	i	28.5*	0.543	74.3%*	i
CCc1nonc1NC(=O)COc1cc(C)c(Cl)c(C)c1	-5.6	i	i	i	i	/	/	/	/
S=C(NCCCc1ccccc1)Nc1ccccc1Cl	-22.1	i	i	7*	i	100.0*	0.618	60.7%*	38.0%*	KCNQ1 APC inh=i
COc1ccccc1NC(=O)CN1CCN(C2c3ccccc3-c3ccccc32)CC1	-5.5	i	i	7*	i	107.5*	0.417	100.0%*	155.0%*	KCNQ1 APC inh=i
CCC(=O)NNc1nc2c(C)cc(C)cc2s1	-8.3	i	i	i	i	/	/	/	/
